Results published in paper PMC7984404 (Journal of Clinical Pharmacology, 2020).

What was measured:
[1] = system: pediatric patients with HAE; assay: Time to onset of symptom relief; assay type: in vivo, human; settings: for Median time to 50% probability of TOSR: pediatric HAE
Summary of the method: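 Pediatric HAE patients aged 2-17 received single SC 0.4 mg/kg (≤30 mg). The investigator scored symptoms before and after dosing. TOSR was the earliest time with ≥20% improvement in composite score and no component worsening. Model-predicted CTOSR, AUC0-TOSR, AUC0-6 and Cmax were related to TOSR by Kaplan-Meier curves stratified by exposure tertiles, and also by age group and sex.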

[2] = Exposure parameters; assay type: in vivo, human; settings: for AUC0-6, mean (%CV) / AUC0-6, median [range] / Cmax, mean (%CV) / Cmax, median [range]: popPK model-derived
Summary of the method: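 Final popPK model simulated concentration-time profiles from each subject's actual dosing history: single SC doses of 30 or 45 mg in adult HAE patients, and 0.05, 0.2 and 0.4 mg/kg single ascending doses in healthy adults. AUC0-6 came from simulated rich profiles by the trapezoidal rule, alongside Cmax, tmax and distribution and terminal half-lives. Values were summarised descriptively.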

[3] = cited from earlier work
[4] = Population pharmacokinetic; assay type: in vivo, human
Summary of the method: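 Pooled data from healthy adults, adult HAE patients and pediatric HAE patients aged 2-17 (2172 plasma concentrations, LC-MS/MS) were fitted with a two-compartment model. It had first-order absorption, lag time, and allometric weight effects with estimated exponents. Between-subject variability was log-normal, with additive plus proportional residual error. Covariates were weight, age, sex, race and attack within 12 h. CIs came from about 1000 bootstrap replicates, with prediction-corrected VPC.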

[5] = adult patients with HAE, SC 30 mg, n = 4
[6] = adult patients with HAE, SC 45 mg, n = 4
[7] = healthy subjects, SC 0.4 mg/kg, n = 24
[8] = healthy subjects, SC 30 mg, n = 109
[9] = pediatric patients with HAE 2-5 years, SC 0.4 mg/kg, n = 2
[10] = pediatric patients with HAE, SC 0.4 mg/kg (≤30 mg)
[11] = final popPK model, typical value, reference 70 kg
[12] = typical 70-kg adult, final popPK model

AUC0-6, mean (%CV) [2, 5]: 2725 (25.3) ng·h/mL | AUC0-6, median [range] [2, 5]: 2975 [1734‐3216] ng·h/mL | Cmax, mean (%CV) [2, 5]: 1279 (16.7) ng/mL | Cmax, median [range] [2, 5]: 1254 [1056‐1551] ng/mL | AUC0-6, mean (%CV) [2, 6]: 5473 (18.6) ng·h/mL | AUC0-6, median [range] [2, 6]: 5565 [4155‐6608] ng·h/mL | Cmax, mean (%CV) [2, 6]: 2136 (16.3) ng/mL | Cmax, median [range] [2, 6]: 2222 [1680‐2421] ng/mL | AUC0-6, mean (%CV) [2, 7]: 2669 (20.9) ng·h/mL | AUC0-6, median [range] [2, 7]: 2704 [1720‐3829] ng·h/mL | Cmax, mean (%CV) [2, 7]: 1240 (25.1) ng/mL | Cmax, median [range] [2, 7]: 1258 [836‐2120] ng/mL | AUC0-6, mean (%CV) [2, 8]: 2038 (23.8) ng·h/mL | AUC0-6, median [range] [2, 8]: 1941 [1126‐3311] ng·h/mL | Cmax, mean (%CV) [2, 8]: 974 (30.1) ng/mL | Cmax, median [range] [2, 8]: 915 [524‐2115] ng/mL | AUC0-6, mean (%CV) [2, 9]: 900 (24.6) ng·h/mL | AUC0-6, median [range] [2, 9]: 900 [744‐1056] ng·h/mL | Cmax, mean (%CV) [2, 9]: 692 (18.1) ng/mL | Cmax, median [range] [2, 9]: 692 [604‐780] ng/mL | Mean AUC0-6 lower than in adult patients with HAE treated with 30 mg [2, 10]: about 50% | Mean Cmax lower than in adult patients with HAE treated with 30 mg [2, 10]: ~42% | Cl/F lower than in a 70-kg adult ([4]; 60-kg adolescent (aged 12-17 years), final popPK model): 7% | Time to complete absorption after dosing ([4]; SC dosing, expected from final popPK model): ≤ 1 h | Absorption half-life t1/2(a) ([4]; corresponding to ka = 3.27 h^–1, SC dosing, final popPK model): ~12.7 min | Allometric exponent of weight (weight/70) on Vc/F ([4]; final popPK model): 0.671 | Allometric exponent of weight (weight/70) on Vp/F ([4]; final popPK model): 0.671 | Multiplicative factor on Vc/F if female ([4]; final popPK model): 0.855 | Multiplicative factor on Vc/F if nonwhite ([4]; final popPK model): 1.11 | Typical Cl/F lower in females than in males ([4]; final popPK model): about 12% | Typical Cl/F lower in pediatric patients who experienced an acute attack ([4]; final popPK model): 9% | Typical Vc/F higher in nonwhite than in white subjects ([4]; final popPK model): 11% | ka (absorption rate constant) ([4]; final popPK model, SC dosing, n = 172 (adults and pediatric HAE), typical value): 3.27 h^–1 | tlag (lag time) ([4]; final popPK model, SC dosing, n = 172, typical value): 0.0426 h | Vc/F (apparent central volume of distribution) ([4]; final popPK model, SC dosing, n = 172, typical value, reference 70 kg): 20.4 L | Cl/F (apparent total clearance) ([4]; final popPK model, SC dosing, n = 172, typical value, reference 70 kg, age 25): 15.4 L/h | Clp/F (apparent intercompartmental clearance) [4, 11]: 0.398 L/h | Vp/F (apparent peripheral volume of distribution) [4, 11]: 1.75 L | Clearance slower relative to a subject aged 25 years ([4]; subject aged 45 years, age effect of final popPK model): 20% | Cl/F lower than in a 70-kg adult ([4]; typical 40-kg child (aged 2-11 years), final popPK model): 25% | Distribution half-life t1/2(α) [4, 12]: 53.4 min | Terminal elimination half-life t1/2(β) [4, 12]: 192 min
SMILES: NC(N)=NCCC[C@@H](N)C(=O)N[C@@H](CCCN=C(N)N)C(=O)N1CCC[C@H]1C(=O)N1C[C@H](O)C[C@H]1C(=O)NCC(=O)N[C@@H](Cc1cccs1)C(=O)N[C@@H](CO)C(=O)N1Cc2ccccc2C[C@@H]1C(=O)N1[C@H](C(=O)N[C@@H](CCCN=C(N)N)C(=O)O)C[C@@H]2CCCC[C@@H]21 [icatibant]
Median time to 50% probability of TOSR ([1]; first tertile of CTOSR): 2.00 h | Time within which all patients displayed resolution of symptoms ([1]; pediatric patients with HAE, single SC 0.4 mg/kg (≤30 mg)): ≤ 4 h | Median time to 50% probability of TOSR ([1]; second tertile of CTOSR): 1.03 h | Time to achievement of maximum plasma concentrations ([3]; adults, single subcutaneous injection of 30 mg): ≤ 1 h | Parent drug excreted unchanged in human urine ([3]; human): < 10%
